Hits are enriched below; roughly 1.4% of the tested compounds scored in any of these assays.
IDE act = IDE (human) activation, cell-based. AID 493087. 340,000 compounds, 0.073% hits. HEK cells, FAbeta-B cleavage, fluorescence polarization; 0% vehicle, 100% cell-free pure enzyme wells. P14735. activation, % at 5.96 µM;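 active = activation above the mean of all tested compounds plus 3 SD, set per screening campaign, cut at about 17% in these data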
IDE cell inh = inhibits human insulin-degrading enzyme in HEK cells; P14735; FAbetaB cleavage, fluorescence polarization; inhibition, % at 5.59 µM; 320,000 compounds, 0.41% hits;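 active = percent inhibition above the average of all tested compounds plus 3 SD, set per screening campaign, cut at about 16% in these data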;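 note: IDE supplied by intact live HEK cells; FP after avidin binding of uncleaved biotin substrate so inhibition keeps polarization high; 0% = DMSO wells and 100% = 60 µM reference IDE inhibitor Ii1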
Efflux pump mplx = inhibitors of Candida antifungal efflux pumps expressed in yeast; S. cerevisiae Candida pump triplex, Nile Red efflux; inhibition, % at 10 µM; 330,000 compounds, 0.44% hits; AID 485275;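 active = plate passing quality check with inhibition over a set limit, or well fluorescence over plate mean plus 4 SD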;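 note: Nile Red retained in pooled yeast measured as flow cytometry median fluorescence; 0% = buffer negative control and 100% = Enniatin B positive control; higher means more Nile Red kept so more efflux inhibition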
HDAC3 inh = blocks human histone deacetylase 3. recombinant HDAC3, fluorogenic peptide/trypsin coupled, fluorescence. AID 2718. O15379. inhibition, % at 8.3 µM. 320,000 compounds, 0.15% hits; in the data active = inhibition above about 26%, passing the limit was not always enough; inconclusive = no clear call, values can overlap the other calls
Target sequence (O15379 whole entry, looked up): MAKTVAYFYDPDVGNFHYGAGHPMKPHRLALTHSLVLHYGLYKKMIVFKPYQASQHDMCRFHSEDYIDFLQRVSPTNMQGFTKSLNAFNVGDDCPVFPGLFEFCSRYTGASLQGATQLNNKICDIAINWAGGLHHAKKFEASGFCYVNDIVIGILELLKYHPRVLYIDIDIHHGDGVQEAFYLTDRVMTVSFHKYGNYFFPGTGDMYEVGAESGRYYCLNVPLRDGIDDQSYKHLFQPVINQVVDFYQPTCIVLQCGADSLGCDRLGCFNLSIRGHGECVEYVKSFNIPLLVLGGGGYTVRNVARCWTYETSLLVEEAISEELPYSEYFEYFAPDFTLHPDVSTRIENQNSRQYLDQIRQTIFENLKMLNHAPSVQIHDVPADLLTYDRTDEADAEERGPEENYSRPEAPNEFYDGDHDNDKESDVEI
TbMetRS inhib = blocks T. brucei methionyl-tRNA synthetase activity; AID 624268; purified T. brucei MetRS, ATP depletion, Kinase-Glo luminescence; 360,000 compounds, 0.4% hits; inhibition, % at 11.9 µM;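 active = inhibition above a per-plate cutoff of the control wells' mean inhibition plus 3 SD, cut at about 5.5% in these data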;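 note: 0% = DMSO wells median and 100% = median of wells with control inhibitor compound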
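technique = Kinase-Glo luminescence, ATP depletion format | system = purified MetRS (methionyl-tRNA synthetase) enzyme from Trypanosoma brucei | timing = 15 min preincubation, 2 h reaction, all 25 °C | evaluation = percent inhibition versus plate control medians | dosing = single dose, 11.9 µM final nominal, 0.9% final DMSO | also added = substrates ATP, L-methionine and bulk Escherichia coli tRNA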
Yeast superoxide = yeast age-related superoxide inhibition as caloric restriction mimetic | S. cerevisiae aged cells, superoxide DHE fluorescence; stronger effect = lower value | superoxide response (% of plate mean), % at 10 µM | 330,000 compounds, 0.18% hits | AID 2690;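 active = superoxide response under a set limit, about three screen SD below normal, cut at about 65% in these data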;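 note: yeast aged for seven days with compound at 30 °C before DHE staining; 100% = average MFI of all compound-treated wells on the plate with controls excluded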
Yeast cmpd fluor = flagged as fluorescent in efflux inhibitor counter-screen | shares compounds with Efflux pump mplx | S. cerevisiae AD/pABC3, compound fluorescence, flow cytometry | fluorescence ratio to DMSO, % at 10 µM | 1,700 compounds, 4% hits | AID 588517;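 active = fluorescence ratio to DMSO above its plate's cutoff, the plate mean ratio plus 5 SD, cut at about 210% in these data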;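 note: unstained yeast with no Nile Red so the signal is compound autofluorescence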
CaMdr1 efflux inh = Candida Mdr1 efflux pump inhibition; 1,700 compounds, 1% hits; inhibition, % at 10 µM; S. cerevisiae AD/CaMDR1, Nile Red efflux, flow cytometry; AID 588518; shares compounds with Efflux pump mplx; in the data active = inhibition above about 26%;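 note: 0% = DMSO vehicle and 100% = reference inhibitor; higher means more Nile Red retained so more efflux inhibition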
CaCdr2 efflux inh = blocks the Candida albicans Cdr2 efflux pump in yeast. shares compounds with Efflux pump mplx. S. cerevisiae AD/CaCDR2, Nile Red retention, flow cytometry. Nile Red retention ratio vs DMSO, % at 10 µM. 1,700 compounds, 4% hits; in the data active = Nile Red retention ratio vs DMSO above about 190%;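 note: higher ratio means more blocking of Cdr2 efflux of the dye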
Cdr1 pump inh = blocks the Candida albicans Cdr1 efflux pump in yeast; shares compounds with Efflux pump mplx; S. cerevisiae AD/CaCDR1, Nile Red efflux, flow cytometry; inhibition, % at 10 µM; 1,700 compounds, 1% hits;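 active = inhibition above the screen-wide mean plus twice its standard deviation, cut at about 32% in these data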
Numbers without * were called inactive.

What do the screens show for `C#CC[N+](C)(C)CCCCCCCCCCCC`?
IDE act: 1; IDE cell inh: 5; Efflux pump mplx: 1.0*; HDAC3 inh: 8; TbMetRS inhib: 0; Yeast superoxide: 118; Yeast cmpd fluor: 100; CaMdr1 efflux inh: 0; CaCdr2 efflux inh: 495*; Cdr1 pump inh: 0

How did COc1cc2c(cc1OC)C(C)N(C(=O)c1cc3ccccc3o1)CC2 (stereo unspecified) do in these assays?
IDE act: 3; IDE cell inh: 1; Efflux pump mplx: 0; HDAC3 inh: -3; TbMetRS inhib: 0; Yeast superoxide: 107

Results for C=CCn1c(SCC#N)nc2ccccc2c1=O ?
IDE act: -2; IDE cell inh: -1; Efflux pump mplx: 0.6*; HDAC3 inh: -4; TbMetRS inhib: 0; Yeast superoxide: 116; Yeast cmpd fluor: 93; CaMdr1 efflux inh: 0; CaCdr2 efflux inh: 106; Cdr1 pump inh: 0

Results for O=c1c2ccccc2ncn1Cc1cccc2ccccc12 ?
IDE act: 1; IDE cell inh: 1; Efflux pump mplx: -1; HDAC3 inh: 0; TbMetRS inhib: 0; Yeast superoxide: 105

Results for COc1ccccc1-c1sc2cc3c(cc2c1-c1ccc(OCCN2CCOCC2)cc1)OCO3 ?
IDE act: 5; Efflux pump mplx: 1; TbMetRS inhib: -2; Yeast superoxide: 95; Yeast cmpd fluor: 106; CaMdr1 efflux inh: 0; CaCdr2 efflux inh: 102; Cdr1 pump inh: 0

Results for O=C(Nc1ccccc1)C1=C[C@@H](C2CC2)C[C@@H](OCc2ccc(CO)cc2)O1 ?
IDE act: 5; IDE cell inh: 2; Efflux pump mplx: 0; HDAC3 inh: 20; TbMetRS inhib: 0; Yeast superoxide: 102

What do the screens show for `COc1ccc(CC(=O)Nc2ccc(NC(=O)c3ccc(Br)cc3)cc2)cc1OC`?
IDE act: -2; IDE cell inh: 1; Efflux pump mplx: 0.8*; HDAC3 inh: -6; TbMetRS inhib: 2; Yeast superoxide: 92; Yeast cmpd fluor: 99; CaMdr1 efflux inh: 0; CaCdr2 efflux inh: 98; Cdr1 pump inh: 0

Results for Cn1nccc1C(=O)NC1CC(C)(C)Cc2c1cnn2-c1ccc(F)cc1 (stereo unspecified) ?
IDE act: 0; IDE cell inh: 3; Efflux pump mplx: 0; HDAC3 inh: 11; TbMetRS inhib: 0; Yeast superoxide: 102

How did Cc1cccc(NC(=O)c2nc[nH]c2C(=O)N[C@H](C)c2ccccc2)c1 do in these assays?
IDE act: 1; IDE cell inh: 3; Efflux pump mplx: 0.9*; HDAC3 inh: -13; TbMetRS inhib: 0; Yeast superoxide: 137; Yeast cmpd fluor: 106; CaMdr1 efflux inh: 0; CaCdr2 efflux inh: 104; Cdr1 pump inh: 0

Results for Cc1cc(Cl)c2oc(C(=O)NCC(C)(C)N3CCOCC3)c(C)c2c1 ?
IDE act: 1; IDE cell inh: 4; Efflux pump mplx: 0.6*; HDAC3 inh: -3; TbMetRS inhib: 0; Yeast superoxide: 91; Yeast cmpd fluor: 128; CaMdr1 efflux inh: 0; CaCdr2 efflux inh: 102; Cdr1 pump inh: 0

How did C[C@@]12C(=O)Nc3ccc(F)cc3C(=O)N1[C@H]1c3cc(Cl)ccc3OC[C@@H]1[C@@H]2c1ccccc1 do in these assays?
IDE act: 4; IDE cell inh: -1; Efflux pump mplx: 0; HDAC3 inh: 4; TbMetRS inhib: 0; Yeast superoxide: 102; Yeast cmpd fluor: 128; CaMdr1 efflux inh: 0; CaCdr2 efflux inh: 127; Cdr1 pump inh: 0

How did CCCCc1nnc2c(N(C)S(=O)(=O)c3ccc(C)cc3)nc3ccccc3n12 do in these assays?
IDE act: 1; IDE cell inh: -5; Efflux pump mplx: 0.8*; HDAC3 inh: -3; TbMetRS inhib: 0; Yeast superoxide: 111; Yeast cmpd fluor: 105; CaMdr1 efflux inh: 0; CaCdr2 efflux inh: 102; Cdr1 pump inh: 0

Results for CC/C(O)=C(/C#N)c1nnc2n1CCCCC2 ?
IDE act: 1; IDE cell inh: -1; Efflux pump mplx: 0; HDAC3 inh: 4; TbMetRS inhib: 1; Yeast superoxide: 100

How did CN(C)S(=O)(=O)Nc1ccc(NS(=O)(=O)N(C)C)c(S(=O)(=O)c2ccccc2)c1 do in these assays?
IDE act: 2; IDE cell inh: -1; Efflux pump mplx: 0.7*; HDAC3 inh: 4; TbMetRS inhib: 0; Yeast superoxide: 93; Yeast cmpd fluor: 106; CaMdr1 efflux inh: 0; CaCdr2 efflux inh: 109; Cdr1 pump inh: 0

How did CC(C)NC(=O)/C=C/C(=O)O do in these assays?
IDE act: -2; IDE cell inh: -3; Efflux pump mplx: 0; HDAC3 inh: -7; TbMetRS inhib: 3; Yeast superoxide: 101

What do the screens show for `COc1cc2c(cc1OC)CN(C(=O)/C=C/c1ccc(F)cc1)CC2`?
IDE act: 2; IDE cell inh: 2; Efflux pump mplx: 0; HDAC3 inh: 6; TbMetRS inhib: 0; Yeast superoxide: 101

What do the screens show for `CCc1c(C2(O)CCCCC2)[nH]c2ccc(C#N)cc12`?
IDE act: -1; IDE cell inh: 5; Efflux pump mplx: 1; HDAC3 inh: 4; TbMetRS inhib: 0; Yeast superoxide: 105

Results for CCOCc1nnc(NC(=O)COc2ccc3c(c2)OCO3)s1 ?
IDE act: 7; IDE cell inh: -5; Efflux pump mplx: 1.7*; HDAC3 inh: -4; TbMetRS inhib: 0; Yeast superoxide: 105; Yeast cmpd fluor: 107; CaMdr1 efflux inh: 0; CaCdr2 efflux inh: 98; Cdr1 pump inh: 0

What do the screens show for `Cc1cc(=O)oc2cc(OCc3ccc(C(=O)OCC(=O)Nc4ccccc4OC(F)F)cc3)ccc12`?
IDE act: 1; IDE cell inh: 2; Efflux pump mplx: 0; HDAC3 inh: 3; TbMetRS inhib: 0; Yeast superoxide: 88

Results for O=C(Cn1cncn1)N/N=C/c1ccc(Cl)cc1 ?
IDE act: 2; IDE cell inh: 0; Efflux pump mplx: 9.7*; HDAC3 inh: -9; TbMetRS inhib: 0; Yeast superoxide: 98; Yeast cmpd fluor: 95; CaMdr1 efflux inh: 0; CaCdr2 efflux inh: 91; Cdr1 pump inh: 0

Results for CCCCn1c(NC(=O)c2ccccc2Cl)c(C#N)c2nc3ccccc3nc21 ?
IDE act: 4; IDE cell inh: 2; Efflux pump mplx: 0; HDAC3 inh: 5; TbMetRS inhib: 5; Yeast superoxide: 107

Screening results (PubChem)
